# Measured values as given in ChEMBL document CHEMBL5058577, “EUbOPEN Chemogenomics Library 2 (Multiplex)” (2022).
# Tested on: Fibroblast
# Test: Multiplex assay against human fibroblast
# Type: toxicity, cell-based
# In short: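 On a CQ1 microscope at 37°C and 5% CO2, live cells were imaged after compound addition. They had been stained at seeding with Hoechst33342, BioTracker Green Microtubule Cytoskeleton Dye, MitoTracker Red and Annexin V Alexa Fluor 680. CellPathfinder machine-learning gating assigned cells to Hoechst high-intensity objects or normal cells, normal cells to healthy, pyknosed or fragmented nuclei, and pyknosed cells to mitotic or apoptotic. Tubulin, mitochondrial-mass and membrane-permeability phenotypes are per cents of healthy-nucleus cells.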
# [1] = 12 h, 1 µM, compound concentration 1 uM, replicate 1
# [2] = 12 h, 1 µM, compound concentration 1 uM, replicate 2
# [3] = 12 h, 10 µM, compound concentration 10 uM, replicate 1
# [4] = 12 h, 10 µM, compound concentration 10 uM, replicate 2
# [5] = 24 h, 1 µM, compound concentration 1 uM, replicate 1
# [6] = 24 h, 1 µM, compound concentration 1 uM, replicate 2
# [7] = 24 h, 10 µM, compound concentration 10 uM, replicate 1
# [8] = 24 h, 10 µM, compound concentration 10 uM, replicate 2
# [9] = 48 h, 1 µM, compound concentration 1 uM, replicate 1
# [10] = 48 h, 1 µM, compound concentration 1 uM, replicate 2
# [11] = 48 h, 10 µM, compound concentration 10 uM, replicate 1
# [12] = 48 h, 10 µM, compound concentration 10 uM, replicate 2
compound,measurement,setting,value
C=CCN1C[C@H](C(=O)N(CCCN(C)C)C(=O)NCC)C[C@@H]2c3cccc4[nH]cc(c34)C[C@H]21 [CABERGOLINE],Population Apoptotic (%),[1],69%
same,Population Fragmented Nuclei (%),[1],13%
same,Population Healthy Nuclei (%),[1],78%
same,Population Hoechst High Intensity Objects (%),[1],6%
same,Population Membrane Permeable-Phenotype (%),[1],0%
same,Population Mitochondria Different-Phenotype (%),[1],2%
same,Population Mitotic Cells (%),[1],30%
same,Population Normal (%),[1],93%
same,Population Pyknosed Nuclei (%),[1],7%
same,Population Tubulin-Different-Phenotype (%),[1],26%
same,Total Cell Count,[1],186
same,Population Apoptotic (%),[2],35%
same,Population Fragmented Nuclei (%),[2],20%
same,Population Healthy Nuclei (%),[2],46%
same,Population Membrane Permeable-Phenotype (%),[2],4%
same,Population Mitochondria Different-Phenotype (%),[2],1%
same,Population Mitotic Cells (%),[2],64%
same,Population Pyknosed Nuclei (%),[2],33%
same,Population Tubulin-Different-Phenotype (%),[2],25%
same,Total Cell Count,[2],144
same,Population Apoptotic (%),[3],50%
same,Population Fragmented Nuclei (%),[3],25%
same,Population Healthy Nuclei (%),[3],64%
same,Population Hoechst High Intensity Objects (%),[3],3%
same,Population Membrane Permeable-Phenotype (%),[3],0%
same,Population Mitochondria Different-Phenotype (%),[3],11%
same,Population Mitotic Cells (%),[3],50%
same,Population Normal (%),[3],96%
same,Population Pyknosed Nuclei (%),[3],10%
same,Population Tubulin-Different-Phenotype (%),[3],46%
same,Total Cell Count,[3],248
same,Population Apoptotic (%),[4],35%
same,Population Fragmented Nuclei (%),[4],44%
same,Population Healthy Nuclei (%),[4],39%
same,Population Hoechst High Intensity Objects (%),[4],5%
same,Population Membrane Permeable-Phenotype (%),[4],6%
same,Population Mitochondria Different-Phenotype (%),[4],10%
same,Population Mitotic Cells (%),[4],64%
same,Population Normal (%),[4],94%
same,Population Pyknosed Nuclei (%),[4],16%
same,Population Tubulin-Different-Phenotype (%),[4],53%
same,Total Cell Count,[4],178
same,Population Apoptotic (%),[5],68%
same,Population Fragmented Nuclei (%),[5],15%
same,Population Healthy Nuclei (%),[5],74%
same,Population Hoechst High Intensity Objects (%),[5],4%
same,Population Membrane Permeable-Phenotype (%),[5],1%
same,Population Mitochondria Different-Phenotype (%),[5],3%
same,Population Mitotic Cells (%),[5],31%
same,Population Normal (%),[5],95%
same,Population Pyknosed Nuclei (%),[5],10%
same,Population Tubulin-Different-Phenotype (%),[5],33%
same,Total Cell Count,[5],198
same,Population Apoptotic (%),[6],44%
same,Population Fragmented Nuclei (%),[6],24%
same,Population Healthy Nuclei (%),[6],46%
same,Population Hoechst High Intensity Objects (%),[6],6%
same,Population Membrane Permeable-Phenotype (%),[6],3%
same,Population Mitotic Cells (%),[6],55%
same,Population Normal (%),[6],93%
same,Population Pyknosed Nuclei (%),[6],29%
same,Population Tubulin-Different-Phenotype (%),[6],39%
same,Total Cell Count,[6],132
same,Population Apoptotic (%),[7],73%
same,Population Fragmented Nuclei (%),[7],28%
same,Population Healthy Nuclei (%),[7],65%
same,Population Hoechst High Intensity Objects (%),[7],1%
same,Population Membrane Permeable-Phenotype (%),[7],0%
same,Population Mitochondria Different-Phenotype (%),[7],7%
same,Population Mitotic Cells (%),[7],26%
same,Population Normal (%),[7],98%
same,Population Pyknosed Nuclei (%),[7],5%
same,Population Tubulin-Different-Phenotype (%),[7],44%
same,Total Cell Count,[7],274
same,Population Apoptotic (%),[8],43%
same,Population Fragmented Nuclei (%),[8],43%
same,Population Healthy Nuclei (%),[8],46%
same,Population Hoechst High Intensity Objects (%),[8],10%
same,Population Membrane Permeable-Phenotype (%),[8],2%
same,Population Mitochondria Different-Phenotype (%),[8],5%
same,Population Mitotic Cells (%),[8],56%
same,Population Normal (%),[8],89%
same,Population Pyknosed Nuclei (%),[8],9%
same,Population Tubulin-Different-Phenotype (%),[8],53%
same,Total Cell Count,[8],181
same,Population Apoptotic (%),[9],56%
same,Population Fragmented Nuclei (%),[9],15%
same,Population Healthy Nuclei (%),[9],75%
same,Population Hoechst High Intensity Objects (%),[9],5%
same,Population Membrane Permeable-Phenotype (%),[9],0%
same,Population Mitochondria Different-Phenotype (%),[9],6%
same,Population Mitotic Cells (%),[9],43%
same,Population Normal (%),[9],94%
same,Population Pyknosed Nuclei (%),[9],8%
same,Population Tubulin-Different-Phenotype (%),[9],34%
same,Total Cell Count,[9],189
same,Population Apoptotic (%),[10],58%
same,Population Fragmented Nuclei (%),[10],24%
same,Population Healthy Nuclei (%),[10],54%
same,Population Hoechst High Intensity Objects (%),[10],7%
same,Population Membrane Permeable-Phenotype (%),[10],6%
same,Population Mitochondria Different-Phenotype (%),[10],1%
same,Population Mitotic Cells (%),[10],41%
same,Population Normal (%),[10],92%
same,Population Pyknosed Nuclei (%),[10],21%
same,Population Tubulin-Different-Phenotype (%),[10],33%
same,Total Cell Count,[10],156
same,Population Apoptotic (%),[11],72%
same,Population Fragmented Nuclei (%),[11],24%
same,Population Healthy Nuclei (%),[11],68%
same,Population Hoechst High Intensity Objects (%),[11],4%
same,Population Membrane Permeable-Phenotype (%),[11],1%
same,Population Mitochondria Different-Phenotype (%),[11],4%
same,Population Mitotic Cells (%),[11],27%
same,Population Normal (%),[11],95%
same,Population Pyknosed Nuclei (%),[11],6%
same,Population Tubulin-Different-Phenotype (%),[11],46%
same,Total Cell Count,[11],282
same,Population Apoptotic (%),[12],46%
same,Population Fragmented Nuclei (%),[12],52%
same,Population Healthy Nuclei (%),[12],37%
same,Population Hoechst High Intensity Objects (%),[12],5%
same,Population Membrane Permeable-Phenotype (%),[12],6%
same,Population Mitochondria Different-Phenotype (%),[12],11%
same,Population Mitotic Cells (%),[12],53%
same,Population Normal (%),[12],94%
same,Population Pyknosed Nuclei (%),[12],9%
same,Population Tubulin-Different-Phenotype (%),[12],44%
same,Total Cell Count,[12],170
CC(F)(F)CN1CCOc2c(nn(-c3ccccc3Cl)c2-c2ccc(Cl)cc2)C1=O,Population Apoptotic (%),[1],42%
same,Population Healthy Nuclei (%),[1],66%
same,Population Hoechst High Intensity Objects (%),[1],0%
same,Population Mitochondria Different-Phenotype (%),[1],4%
same,Population Mitotic Cells (%),[1],57%
same,Population Normal (%),[1],99%
same,Population Pyknosed Nuclei (%),[1],15%
same,Total Cell Count,[1],125
same,Population Apoptotic (%),[2],31%
same,Population Healthy Nuclei (%),[2],48%
same,Population Mitochondria Different-Phenotype (%),[2],10%
same,Population Mitotic Cells (%),[2],68%
same,Population Normal (%),[2],93%
same,Population Pyknosed Nuclei (%),[2],25%
same,Population Tubulin-Different-Phenotype (%),[2],61%
same,Total Cell Count,[2],122
same,Population Apoptotic (%),[3],47%
same,Population Healthy Nuclei (%),[3],66%
same,Population Hoechst High Intensity Objects (%),[3],1%
same,Population Mitochondria Different-Phenotype (%),[3],19%
same,Population Mitotic Cells (%),[3],52%
same,Population Normal (%),[3],98%
same,Population Pyknosed Nuclei (%),[3],17%
same,Population Tubulin-Different-Phenotype (%),[3],49%
same,Total Cell Count,[3],109
same,Population Apoptotic (%),[4],30%
same,Population Healthy Nuclei (%),[4],53%
same,Population Hoechst High Intensity Objects (%),[4],5%
same,Population Mitochondria Different-Phenotype (%),[4],8%
same,Population Mitotic Cells (%),[4],70%
same,Population Normal (%),[4],94%
same,Population Pyknosed Nuclei (%),[4],15%
same,Population Tubulin-Different-Phenotype (%),[4],57%
same,Total Cell Count,[4],134
same,Population Apoptotic (%),[5],61%
same,Population Healthy Nuclei (%),[5],65%
same,Population Hoechst High Intensity Objects (%),[5],1%
same,Population Mitochondria Different-Phenotype (%),[5],2%
same,Population Mitotic Cells (%),[5],38%
same,Population Normal (%),[5],98%
same,Population Pyknosed Nuclei (%),[5],15%
same,Total Cell Count,[5],119
same,Population Apoptotic (%),[6],64%
same,Population Healthy Nuclei (%),[6],52%
same,Population Hoechst High Intensity Objects (%),[6],4%
same,Population Mitochondria Different-Phenotype (%),[6],10%
same,Population Mitotic Cells (%),[6],36%
same,Population Normal (%),[6],95%
same,Population Pyknosed Nuclei (%),[6],20%
same,Population Tubulin-Different-Phenotype (%),[6],75%
same,Total Cell Count,[6],129
same,Population Apoptotic (%),[7],33%
same,Population Healthy Nuclei (%),[7],65%
same,Population Hoechst High Intensity Objects (%),[7],0%
same,Population Mitochondria Different-Phenotype (%),[7],26%
same,Population Mitotic Cells (%),[7],66%
same,Population Normal (%),[7],99%
same,Population Pyknosed Nuclei (%),[7],10%
same,Population Tubulin-Different-Phenotype (%),[7],58%
same,Total Cell Count,[7],111
same,Population Apoptotic (%),[8],35%
same,Population Healthy Nuclei (%),[8],54%
same,Population Hoechst High Intensity Objects (%),[8],1%
same,Population Mitochondria Different-Phenotype (%),[8],10%
same,Population Mitotic Cells (%),[8],64%
same,Population Normal (%),[8],98%
same,Population Pyknosed Nuclei (%),[8],14%
same,Population Tubulin-Different-Phenotype (%),[8],60%
same,Total Cell Count,[8],121
same,Population Apoptotic (%),[9],56%
same,Population Healthy Nuclei (%),[9],63%
same,Population Hoechst High Intensity Objects (%),[9],1%
same,Population Mitochondria Different-Phenotype (%),[9],2%
same,Population Mitotic Cells (%),[9],43%
same,Population Normal (%),[9],98%
same,Population Pyknosed Nuclei (%),[9],11%
same,Population Tubulin-Different-Phenotype (%),[9],35%
same,Total Cell Count,[9],136
same,Population Apoptotic (%),[10],40%
same,Population Healthy Nuclei (%),[10],53%
same,Population Hoechst High Intensity Objects (%),[10],4%
same,Population Mitochondria Different-Phenotype (%),[10],21%
same,Population Mitotic Cells (%),[10],60%
same,Population Normal (%),[10],95%
same,Population Pyknosed Nuclei (%),[10],7%
same,Population Tubulin-Different-Phenotype (%),[10],72%
same,Total Cell Count,[10],135
same,Population Apoptotic (%),[11],78%
same,Population Healthy Nuclei (%),[11],56%
same,Population Hoechst High Intensity Objects (%),[11],1%
same,Population Mitochondria Different-Phenotype (%),[11],22%
same,Population Mitotic Cells (%),[11],21%
same,Population Normal (%),[11],98%
same,Population Pyknosed Nuclei (%),[11],11%
same,Total Cell Count,[11],120
same,Population Apoptotic (%),[12],54%
same,Population Healthy Nuclei (%),[12],54%
same,Population Mitochondria Different-Phenotype (%),[12],7%
same,Population Mitotic Cells (%),[12],45%
same,Population Pyknosed Nuclei (%),[12],7%
same,Population Tubulin-Different-Phenotype (%),[12],57%
same,Total Cell Count,[12],141
